Laboratory results from ChEMBL document CHEMBL1944603, “An efficient synthesis of highly functionalized novel chromeno[4,3-b]pyrroles and indolizino[6,7-b]indoles as potent antimicrobial and antioxidant agents” (2012).
≈ marks a conversion by molar mass, not a printed value.

Tests used:
Format in all cases: functional
Bacillus subtilis [1] = test: Antimicrobial activity against Bacillus subtilis at 25 ug/ml by agar diffusion assay
In short: (§1)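 Agar diffusion assay in duplicate against the human bacterial pathogens; tetracycline as reference control.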

Bacillus subtilis [2] = test: Antimicrobial activity against Bacillus subtilis at 50 ug/ml by agar diffusion assay; in short: as §1
Bacillus subtilis [3] = test: Antimicrobial activity against Bacillus subtilis at 75 ug/ml by agar diffusion assay; in short: as §1
Bacillus subtilis [4] = test: Antimicrobial activity against Bacillus subtilis at 100 ug/ml by agar diffusion assay; in short: as §1
Staphylococcus aureus [5] = test: Antimicrobial activity against Staphylococcus aureus at 25 ug/ml by agar diffusion assay; in short: as §1
Staphylococcus aureus [6] = test: Antimicrobial activity against Staphylococcus aureus at 50 ug/ml by agar diffusion assay; in short: as §1
Staphylococcus aureus [7] = test: Antimicrobial activity against Staphylococcus aureus at 75 ug/ml by agar diffusion assay; in short: as §1
Staphylococcus aureus [8] = test: Antimicrobial activity against Staphylococcus aureus at 100 ug/ml by agar diffusion assay; in short: as §1
Pseudomonas aeruginosa [9] = test: Antimicrobial activity against Pseudomonas aeruginosa at 25 ug/ml by agar diffusion assay; in short: as §1
Pseudomonas aeruginosa [10] = test: Antimicrobial activity against Pseudomonas aeruginosa at 50 ug/ml by agar diffusion assay; in short: as §1
Pseudomonas aeruginosa [11] = test: Antimicrobial activity against Pseudomonas aeruginosa at 75 ug/ml by agar diffusion assay; in short: as §1
Pseudomonas aeruginosa [12] = test: Antimicrobial activity against Pseudomonas aeruginosa at 100 ug/ml by agar diffusion assay; in short: as §1
Klebsiella pneumoniae [13] = test: Antimicrobial activity against Klebsiella pneumoniae at 25 ug/ml by agar diffusion assay; in short: as §1
Klebsiella pneumoniae [14] = test: Antimicrobial activity against Klebsiella pneumoniae at 50 ug/ml by agar diffusion assay; in short: as §1
Klebsiella pneumoniae [15] = test: Antimicrobial activity against Klebsiella pneumoniae at 75 ug/ml by agar diffusion assay; in short: as §1
Klebsiella pneumoniae [16] = test: Antimicrobial activity against Klebsiella pneumoniae at 100 ug/ml by agar diffusion assay; in short: as §1
[17] = test system: Radical scavenging activity; test: Antioxidant activity assessed as DPPH free radical scavenging activity at 50 ug by spectrophotometer
In short: (§2)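 DPPH radical scavenging measured spectrophotometrically by Blois's method at 50, 500 and 1000 µg. Absorbance read at 517 nm. Percent scavenging is the absorbance decrease at 517 nm relative to the absorbance of DPPH solution without test compound. L-ascorbic acid as standard.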

Fusarium oxysporum = test: Antifungal activity against Fusarium oxysporum
In short: (§3)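 Agar diffusion assay in duplicate against the plant fungal pathogens; read-out as minimum inhibitory concentration (MIC); carbendazim as reference control.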

Macrophomina phaseolina = test: Antifungal activity against Macrophomina phaseolina; in short: as §3
[18] = test system: Radical scavenging activity; test: Antioxidant activity assessed as DPPH free radical scavenging activity at 500 ug by spectrophotometer; in short: as §2
[19] = test system: Radical scavenging activity; test: Antioxidant activity assessed as DPPH free radical scavenging activity at 1000 ug by spectrophotometer; in short: as §2

| Structure (SMILES) | inhibition zone (IZ) (Bacillus subtilis [1]) | inhibition zone (IZ) (Bacillus subtilis [2]) | inhibition zone (IZ) (Bacillus subtilis [3]) | inhibition zone (IZ) (Bacillus subtilis [4]) | inhibition zone (IZ) (Staphylococcus aureus [6]) | inhibition zone (IZ) (Staphylococcus aureus [7]) | inhibition zone (IZ) (Staphylococcus aureus [8]) | inhibition zone (IZ) (Pseudomonas aeruginosa [9]) | inhibition zone (IZ) (Pseudomonas aeruginosa [10]) | inhibition zone (IZ) (Pseudomonas aeruginosa [11]) | inhibition zone (IZ) (Pseudomonas aeruginosa [12]) | inhibition zone (IZ) (Klebsiella pneumoniae [13]) | inhibition zone (IZ) (Klebsiella pneumoniae [14]) | inhibition zone (IZ) (Klebsiella pneumoniae [15]) | inhibition zone (IZ) (Klebsiella pneumoniae [16]) | Activity [17] | MIC (Fusarium oxysporum) | MIC (Macrophomina phaseolina) | Activity [18] | Activity [19] | other results |
| --- | --- | --- | --- | --- | --- | --- | --- | --- | --- | --- | --- | --- | --- | --- | --- | --- | --- | --- | --- | --- | --- |
| CN(C)[C@@H]1C(O)=C(C(N)=O)C(=O)[C@@]2(O)C(O)=C3C(=O)c4c(O)cccc4[C@@](C)(O)[C@H]3C[C@@H]12 [TETRACYCLINE] | 15 mm | 24 mm | 29 mm | > 40 mm | 24 mm | 29 mm | > 40 mm | 20 mm | 26 mm | 28 mm | > 40 mm | 18 mm | 22 mm | 28 mm | > 40 mm |  |  |  |  |  | inhibition zone (IZ) (Staphylococcus aureus [5]): 22 mm |
| COC(=O)[C@]12Cc3c([nH]c4ccccc34)[C@@H](c3ccc(OC)cc3)N1[C@@H]1c3ccccc3OC[C@@H]1C2 | 8 mm | 11 mm | 18 mm | 19 mm | 12 mm | 16 mm | 18 mm | 7 mm | 11 mm | 15 mm | 20 mm | 8 mm | 11 mm | 19 mm | 20 mm | 28% | 35 µg/mL (≈ 72.8 µM) | 50 µg/mL (≈ 104 µM) | 50% | 68% |  |
| COC(=O)Nc1nc2ccccc2[nH]1 [CARBENDAZIM] |  |  |  |  |  |  |  |  |  |  |  |  |  |  |  |  | 20 µg/mL (≈ 105 µM) | 15 µg/mL (≈ 78.5 µM) |  |  |  |
| COC(=O)[C@]12Cc3c([nH]c4ccccc34)[C@@H](c3ccccc3)N1[C@@H]1c3ccccc3OC[C@@H]1C2 | 9 mm | 11 mm | 20 mm | 25 mm | 11 mm | 18 mm | 25 mm | 9 mm | 12 mm | 20 mm | 24 mm | 9 mm | 11 mm | 19 mm | 26 mm | 28% | 30 µg/mL (≈ 66.6 µM) | 40 µg/mL (≈ 88.8 µM) | 53% | 70% | inhibition zone (IZ) (Staphylococcus aureus [5]): 9 mm |
| COC(=O)[C@]12Cc3c([nH]c4ccccc34)[C@@H](c3cccc([N+](=O)[O-])c3)N1[C@@H]1c3c(ccc4ccccc34)OC[C@@H]1C2 | 12 mm | 19 mm | 24 mm | 29 mm | 20 mm | 24 mm | 28 mm | 14 mm | 20 mm | 24 mm | 30 mm | 13 mm | 18 mm | 22 mm | 27 mm | 30% | 35 µg/mL (≈ 64.2 µM) | 90 µg/mL (≈ 165 µM) | 53% | 67% | inhibition zone (IZ) (Staphylococcus aureus [5]): 19 mm |
| COC(=O)[C@]12Cc3c([nH]c4ccccc34)[C@@H](c3ccc(C)cc3)N1[C@@H]1c3ccccc3OC[C@@H]1C2 | 9 mm | 12 mm | 15 mm | 20 mm | 13 mm | 17 mm | 18 mm | 8 mm | 12 mm | 16 mm | 19 mm | 8 mm | 13 mm | 18 mm | 19 mm | 24% | 110 µg/mL (≈ 237 µM) | 80 µg/mL (≈ 172 µM) | 49% | 73% | inhibition zone (IZ) (Staphylococcus aureus [5]): 9 mm |
| COC(=O)[C@]12Cc3c([nH]c4ccccc34)[C@@H](c3ccc(Cl)cc3)N1[C@@H]1c3ccccc3OC[C@@H]1C2 | 13.5 mm | 21 mm | 26 mm | 36 mm | 21 mm | 24 mm | 29 mm | 16 mm | 22 mm | 25 mm | 36 mm | 16 mm | 20 mm | 25 mm | 30 mm | 21% | 70 µg/mL (≈ 144 µM) | 20 µg/mL (≈ 41.2 µM) | 43% | 68% | inhibition zone (IZ) (Staphylococcus aureus [5]): 20 mm |
| COC(=O)[C@]12Cc3c([nH]c4ccccc34)[C@@H](c3cccc([N+](=O)[O-])c3)N1[C@@H]1c3ccccc3OC[C@@H]1C2 | 14 mm | 21 mm | 28 mm | 40 mm | 22 mm | 24 mm | 36 mm | 17 mm | 24 mm | 26 mm | 40 mm | 15 mm | 20 mm | 25 mm | 36 mm | 18% | 90 µg/mL (≈ 182 µM) | 25 µg/mL (≈ 50.5 µM) | 42% | 70% | inhibition zone (IZ) (Staphylococcus aureus [5]): 20 mm |
| COC(=O)[C@]12Cc3c([nH]c4ccccc34)[C@@H](c3ccccc3)N1[C@@H]1c3c(ccc4ccccc34)OC[C@@H]1C2 | 9 mm | 12 mm | 20 mm | 24 mm | 13 mm | 18 mm | 26 mm | 9 mm | 13 mm | 18 mm | 25 mm | 10 mm | 12 mm | 17 mm | 24 mm | 17% | 30 µg/mL (≈ 59.9 µM) | 85 µg/mL (≈ 170 µM) | 33% | 69% | inhibition zone (IZ) (Staphylococcus aureus [5]): 9 mm |
| COC(=O)[C@]12Cc3c([nH]c4ccccc34)[C@@H](c3ccc(Cl)cc3)N1[C@@H]1c3c(ccc4ccccc34)OC[C@@H]1C2 | 12 mm | 18 mm | 21 mm | 26 mm | 17 mm | 20 mm | 28 mm | 12 mm | 16 mm | 20 mm | 26 mm | 11 mm | 15 mm | 22 mm | 25 mm | 26% | 90 µg/mL (≈ 168 µM) | 105 µg/mL (≈ 196 µM) | 44% | 75% | inhibition zone (IZ) (Staphylococcus aureus [5]): 14 mm |
| O=C1O[C@H]([C@@H](O)CO)C(O)=C1O |  |  |  |  |  |  |  |  |  |  |  |  |  |  |  | 95% |  |  | 97% | 99% |  |
